# Screens (PubChem BioAssay)
# Sampled rows, rich in hits. Any-hit rate of the full collection: about 3.5%.
# MrgX1 antagonist: antagonists of human MrgX1 receptor, primary screen, HEK293 cells, Fluo-4 calcium flux; BAM8-22 antagonism; hits give low values; Mas-related G-protein coupled receptor member X1 (Homo sapiens), Q96LB2; AID 588676, 2011; hit rate 1.3% among 310,000; B-score at 10 µM;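 active means calcium-response B-score plate-corrected more than 3 library SD below zero, starting fluorescence within 5 deviations, no agonist response on first addition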;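 further: peak minus trough fluorescence over baseline after final BAM8-22 challenge near maximal dose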
# Target sequence (Q96LB2 whole entry, looked up): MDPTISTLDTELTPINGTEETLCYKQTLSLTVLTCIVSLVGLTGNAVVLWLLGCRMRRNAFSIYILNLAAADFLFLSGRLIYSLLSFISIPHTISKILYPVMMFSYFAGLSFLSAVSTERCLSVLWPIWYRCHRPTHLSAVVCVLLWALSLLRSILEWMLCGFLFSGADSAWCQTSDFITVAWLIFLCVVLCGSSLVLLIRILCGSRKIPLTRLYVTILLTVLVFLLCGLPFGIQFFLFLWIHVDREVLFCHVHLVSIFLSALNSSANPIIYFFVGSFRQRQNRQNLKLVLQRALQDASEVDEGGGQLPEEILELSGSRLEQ
# MrgX1 agonist: agonists of human MrgX1 receptor, primary screen, HEK293 cells, Fluo-4 calcium flux. B-score at 10 µM. Mas-related G-protein coupled receptor member X1 (Homo sapiens), Q96LB2. hit rate 0.44% among 310,000. Fluo-4 calcium fluorescence, agonist mode; hits give high values;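 active means calcium response B-score plate-corrected fluorescence ratio at least 3 library SD, with starting fluorescence B-score inside 5 SD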
#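 Test system: HEK293 cells stably expressing human MrgX1 receptor; amount: 15,000 cells per well; doses: compound delivered in addition one of three; times: overnight plating before 1 h dye loading; detection: Fluo-4 NW calcium-flux fluorescence, kinetic read; read-out basis: B-scored fluorescence response ratio; controls: positive and negative controls per plate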
# RGS4 pot: RGS4 potentiators or activators, primary screen, cell-based, HEK293 M3R inducible RGS4, calcium flux; carbachol calcium flux Fluo4; hits give low values; B-score at 10 µM; hit rate 0.92% among 310,000;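 active means B-score of the integrated calcium signal more than 4 SD below the library mean, with starting fluorescence not abnormally high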;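 further: negative B-score means reduced calcium response which marks RGS4 activation or potentiation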
#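 Assay system: HEK293 FlpIn-TREx cells, stable M3R, doxycycline-inducible RGS4 / Probe or stimulus: carbachol, ECmax concentration / Times: overnight RGS4 induction, 30 min dye load 37 °C, 20 min compound RT / Signal: kinetic calcium fluorescence imaging with Fluo4-AM dye, 2 µM / Measure: Agonist-evoked peak-minus-minimum fluorescence over baseline, integrated ratio, B score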
# RGS4 block: RGS4 inhibitors, primary screen, cell-based, HEK293 M3R inducible RGS4, calcium flux. Regulator of G-protein signaling 4 (Homo sapiens), P49798. Fluo-4 calcium flux; hits give high values; triggered by carbachol at its EC20. B-score at 10 µM. hit rate 0.45% among 310,000. AID 463165, 2010;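 active means B-score, a plate-corrected calcium signal, over three deviations above library mean, with baseline fluorescence within five deviations of library mean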;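 further: RGS4 expression induced by doxycycline in cells with stable M3 receptor; B-score is computed from the integrated fluorescence ratio over baseline after carbachol; higher B-score means a larger calcium signal and so more RGS4 inhibition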
# Target sequence (P49798 whole entry, looked up): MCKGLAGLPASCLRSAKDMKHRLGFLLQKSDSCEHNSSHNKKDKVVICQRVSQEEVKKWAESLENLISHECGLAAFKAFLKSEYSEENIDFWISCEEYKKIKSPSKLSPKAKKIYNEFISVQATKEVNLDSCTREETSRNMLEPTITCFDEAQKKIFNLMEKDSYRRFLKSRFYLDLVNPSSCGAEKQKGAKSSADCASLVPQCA
# MrgX1 allo act: positive allosteric modulators of MrgX1, primary screen, HEK293 cells, Fluo-4 calcium flux; Mas-related G-protein coupled receptor member X1 (Homo sapiens), Q96LB2; FDSS; hits give high values; B-score at 10 µM; hit rate 0.63% among 310,000; AID 588675, 2011;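 active means plate-corrected calcium response at least 3 library SD above typical, normal starting fluorescence, not activating the receptor alone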;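 further: compound read alongside a low EC10 to EC30 dose of BAM8-22 agonist; peak minus trough fluorescence over baseline measured at the second addition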
# RGS4 inh valid: enhanced carbachol calcium response, M3R/RGS4 cells, RGS4 inhibitor project, cell-based, validation screen, HEK293 M3R/RGS4, calcium flux | shares compounds with RGS4 block | carbachol calcium Fluo-4 fluorescence; carbachol added at its EC20; 0 = buffer wells, 100 = carbachol control | calcium response, % at 10 µM | hit rate 65% among 1,700 | AID 492999, 2010;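 active means duplicate-averaged calcium response above the buffer-only control mean plus 5 SD of those controls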;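 further: integrated fluorescence ratio F max minus min over baseline F0; higher response in RGS4-induced cells means RGS4 inhibition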
# M3R Ca ctr: carbachol calcium response in non-induced M3R cells, confirmation, counter-screen for RGS4 inhibitor project, cell-based, HEK293 M3R; carbachol calcium Fluo-4; submaximal (EC20) carbachol stimulus; buffer wells 0%, carbachol control wells 100%; hit rate 20% among 1,900; AID 493000, 2010; shares compounds with RGS4 block; activity (percent), % at 10 µM; call rule not given here;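 further: RGS4 induction absent so cells express M3R without RGS4; higher means more calcium signal and flags a non-specific hit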
# M3R basal Ca ctr: second counter-screen for RGS4 inhibitors: non-induced cells without carbachol; shares compounds with RGS4 block; HEK293 M3R/RGS4 non-induced, Fluo-4 calcium, no carbachol; normalised: buffer wells 0%, carbachol wells 100%; calcium response (agonist-mode artifact), % at 10 µM; hit rate 22% among 1,900; AID 493001;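 active means duplicate-averaged calcium rise in uninduced cells above buffer wells' mean plus 5 SD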
# Hits are given with their value; i = inactive; nt = no result given.
SMILES,MrgX1 antagonist,MrgX1 agonist,RGS4 pot,RGS4 block,MrgX1 allo act,RGS4 inh valid,M3R Ca ctr,M3R basal Ca ctr
CC(C)C(OC(=O)c1cccs1)C(=O)NCc1ccc(F)cc1 (centres undefined),i,i,i,i,i,nt,nt,nt
Cc1cc2cc(C(c3nnnn3Cc3ccco3)N3CCc4ccccc4C3)c(=O)[nH]c2cc1C (centres undefined),i,i,i,i,i,i,i,39.0%
Cc1c(/C=N/NC(=O)CNc2ccccc2)c2ccccn2c1C(=O)c1ccncc1,i,i,i,i,i,i,i,i
O=S(=O)(Cc1ccccc1)NCc1cccnc1,i,i,i,i,i,nt,nt,nt
Cc1ccc(-c2nc3cnccn3c2Nc2c(C)cccc2C)o1,i,i,i,6.3,i,8.0%,i,26%
COc1ccc(C2=Nn3c(nnc3-c3ccccc3)SC2)cc1OC,i,i,i,i,i,nt,i,i
O=C(O)CN1C(=O)/C(=C/c2ccccc2Cl)Oc2ccccc21,i,i,i,6.5,i,22%,31%,i
Cc1nnc2ccc(Oc3ccc(-c4ccccc4)cc3)nn12,i,i,i,i,i,nt,nt,nt
O=C1c2cc(O)cc(O)c2C(=O)c2c1cc(O)c([C@@H](CO)CCO)c2O,i,i,i,6.3,i,18%,i,67%
COC(CN(C)C(=O)c1ccc2c(c1)NC(=O)c1ccccc1S2)OC,i,i,i,i,i,nt,nt,nt
COC1=C(Nc2ccc(O)cc2)C(=O)c2ccccc2C1=O,i,i,i,i,i,nt,nt,nt
CCOc1ccc(NCc2nnc(SCC(=O)Nc3cc(C)on3)n2-c2ccc(OC)cc2)cc1,i,i,i,7.01,i,i,i,i
O=C(CSCc1ccc([N+](=O)[O-])cc1)NN=C1CCCCCC1,i,i,i,i,i,nt,nt,nt
Cc1nnc(Sc2cc(NCCO)c([N+](=O)[O-])c3nonc23)s1,nt,nt,i,i,nt,i,i,i
CCOC(=O)c1c(C)[nH]c(C(=O)CN2C(=O)NC(C)(c3ccc4ccccc4c3)C2=O)c1C (centres undefined),i,i,i,5.7,i,9.0%,i,i
CCOC(=O)CSC1=NC(=O)/C(=C\c2ccc(OC(C)=O)cc2)S1,i,i,i,18,i,38%,i,9.0%
CCOC(=O)/C(=C\c1cn(C)c2ccccc12)[N+](=O)[O-],-4.6,i,i,5.8,i,34%,i,20%
CCCCCOC(=O)Cc1c(C)nc(-c2ccccc2)[nH]c1=O,i,i,nt,nt,i,nt,nt,nt
Cc1[nH]n(-c2ccc(Cl)cc2)c(=O)c1C=Nc1ccc(S(=O)(=O)N2CCOCC2)cc1,i,i,i,6.27,i,31.5%,55.0%,i
COc1ccc(C2CC(c3cccs3)=NN2S(=O)(=O)c2ccc(C)cc2)cc1 (centres undefined),i,i,i,6.2,i,17%,i,i
CC(C)(C)c1cc(NCCCn2ccnc2)n2ncc(-c3ccccc3)c2n1,i,i,i,9,i,10%,i,i
CCCOc1ccc(OCCCCNC(C)CC)cc1 (centres undefined),i,i,i,i,i,nt,nt,nt
Nc1nonc1C(=O)NCCNCc1cc(Br)ccc1OCc1ccccc1F,i,i,i,i,i,nt,nt,nt
COc1ccc(O)c(-c2cc(-c3ccccc3[N+](=O)[O-])[nH]n2)c1,i,i,i,6.42,i,9.5%,i,i
Cc1ccc(CS(=O)Cc2ccc(C(=O)NCCc3ccccc3)o2)cc1 (centres undefined),i,i,i,i,i,nt,nt,nt
SMILES,MrgX1 antagonist,MrgX1 agonist,RGS4 pot,RGS4 block,MrgX1 allo act,RGS4 inh valid,M3R Ca ctr,M3R basal Ca ctr
CSc1nn(CCc2ccncc2)c(=S)s1,i,i,i,i,i,nt,nt,nt
CNc1nc(N)c([N+](=O)[O-])c(Nc2cccc(Cl)c2)n1,i,i,i,15,i,10%,34%,10%
CCn1ccc(C(=O)Nc2cccc(Cl)c2)n1,i,i,i,i,i,nt,nt,nt
COc1ccc(N2CC(C(=O)N/N=C/c3cc([N+](=O)[O-])ccc3O)CC2=O)cc1 (centres undefined),i,i,i,5,i,5.0%,i,i
Oc1ccc(Cl)cc1C=NCCc1ccccc1,i,i,i,5,i,22%,35%,11%
Cc1ccc(O)c(-c2cc(-c3ccccc3[N+](=O)[O-])[nH]n2)c1,i,i,i,8.62,i,11.5%,i,18.0%
Cn1cccc1/C=N\NC(=O)C1COc2ccccc2O1 (centres undefined),i,i,i,i,i,nt,nt,nt
O[C@@H](c1cc(C(F)(F)F)nc2c(C(F)(F)F)cccc12)[C@H]1CCCCN1,i,i,i,5.71,i,26.5%,i,46.0%
OCCC1CN(Cc2ccc(Oc3ncccn3)cc2)CCN1C1CCCCC1 (centres undefined),i,i,i,i,i,nt,nt,nt
CCCCCCCCn1c2c(c(=N)c3ccccc31)CCC2,nt,nt,i,i,nt,nt,nt,nt
Cc1noc(NS(=O)(=O)c2ccc(N/C=C/C(=O)c3ccc(F)cc3)cc2)c1C,i,i,i,i,i,nt,i,i
CC(C)(C)c1cc(N2CCOCC2)n2ncc(-c3ccccc3)c2n1,i,i,i,i,i,i,i,i
O=C(CC1C(=O)NCCN1C(=O)Nc1ccccc1)Nc1cccc(Cl)c1 (centres undefined),i,i,i,i,i,i,i,i
Cc1cc(C(=O)N/N=C/c2ccc(N(C)C)o2)cs1,i,i,i,8.7,i,i,i,i
CC1CN(C(=O)c2ccc(COCC(F)(F)F)o2)CC(C)O1 (centres undefined),i,i,i,i,i,nt,nt,nt
